# Measurements pooled from the literature.
# Compare with care: the assays were run in different laboratories.
# P2RY14: P2Y purinoceptor 14 (P2RY14, Homo sapiens, UniProt Q15391)
# ADRA1B: Alpha-1B adrenergic receptor (ADRA1B, Homo sapiens, UniProt P35368)
# Nuclear receptor subfamily 4 group A member 2: Nuclear receptor subfamily 4 group A member 2 (Homo sapiens, UniProt P43354)
SMILES,target,read-out,method,measurement,result
O=C(O)c1cc(-c2ccc(-n3ccnn3)cc2)c2ccc(-c3ccc(C(F)(F)F)cc3)cc2c1,P2RY14,ligand displacement in cells,flow cytometry,Ki,14.2 nM
Cc1cc(Oc2ncccc2CN2CCN(c3ccccc3[N+](=O)[O-])CC2)ccc1-c1c(C)c(=O)[nH]c(=O)n1C,ADRA1B,ligand displacement,radioligand,Ki,2920 nM
COc1cccc2c(Nc3ccc4[nH]c(C(=O)N/N=C/c5ccc(SC)cc5)cc4c3)cc(C)nc12,Nuclear receptor subfamily 4 group A member 2,binding,ITC,Kd,2800 nM
O=C(O)c1cc(-c2ccc(-n3nncc3CCOP(=O)(O)O)cc2)c2ccc(-c3ccc(C(F)(F)F)cc3)cc2c1,P2RY14,ligand displacement in cells,flow cytometry,Ki,91.3 nM
Cc1cc(Oc2ncccc2CN2CCN(c3ccc(Cl)cc3)CC2)ccc1-c1c(C)c(=O)[nH]c(=O)n1C,ADRA1B,ligand displacement,radioligand,Ki,2590 nM
COC(=O)c1cn(C)c2ccc(-c3cccnc3)cc12,Nuclear receptor subfamily 4 group A member 2,binding,ITC,Kd,400 nM
Cc1cc(Oc2ncccc2CN2CCN(c3ccccc3C#N)CC2)ccc1-c1c(C)c(=O)[nH]c(=O)n1C,ADRA1B,ligand displacement,radioligand,Ki,464 nM
O=C(O)c1cc(-c2ccc(-c3ccncc3)cc2)c2ccc(-c3ccc(C(F)(F)F)cc3)cc2c1,P2RY14,ligand displacement in cells,flow cytometry,Ki,23.7 nM
Cc1onc(-c2ccccc2)c1-c1ccc(S(N)(=O)=O)cc1,Nuclear receptor subfamily 4 group A member 2,binding,ITC,Kd,1200 nM
O=C(O)c1cc(-c2ccc(-c3c[nH]nn3)cc2)c2ccc(-c3ccc(C(F)(F)F)cc3)cc2c1,P2RY14,ligand displacement in cells,flow cytometry,Ki,2.15 nM
CCN(CC)Cc1cc(Nc2ccnc3cc(Cl)ccc23)ccc1O,Nuclear receptor subfamily 4 group A member 2,binding,ITC,Kd,2700 nM
Cc1cc(Oc2ncccc2CN2CCN(c3cccc(F)c3)CC2)ccc1-c1c(C)c(=O)[nH]c(=O)n1C,ADRA1B,ligand displacement,radioligand,Ki,3020 nM
Nc1ncnc2c1ncn2[C@@H]1O[C@H](COP(=O)(O)OP(=O)(O)OP(=O)(O)O)[C@@H](O)[C@H]1O,"P2X purinoceptor 7 (P2RX7, Homo sapiens, UniProt Q99572)",binding,SPR,Kd,224000 nM
Cc1cc(Oc2ncccc2CN2CCN(CCc3ccccc3)CC2)ccc1-c1c(C)c(=O)[nH]c(=O)n1C,ADRA1B,ligand displacement,radioligand,Ki,1660 nM
O=C(O)c1cc(-c2ccc(-n3cc(CCO)nn3)cc2)c2ccc(-c3ccc(C(F)(F)F)cc3)cc2c1,P2RY14,ligand displacement in cells,flow cytometry,Ki,89 nM
